# Test results published in PMC7424198 (iScience, 2020).
# Assay: Thermal unfolding monitored by CD spectroscopy
# Type: physicochemical
# Conditions: 20 μM protein, 10 mM phosphate buffer pH 7.4, 2 °C intervals, 20 to 90 °C
# Method in brief: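 TM read as the transition point from the first derivative of the CD thermal unfolding curve. Reversibility was checked by comparing spectra recorded before and after heating. The 202 nm signal was followed during denaturation to look for an isodichroic point, which would indicate a two-state helix–unfolded transition. Spectra were recorded on 20 μM protein in 10 mM phosphate buffer.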
substance,measurement,value
aureocin A53,transition midpoint (TM) of thermal unfolding,~54 °C
